Results gathered from unrelated publications.
Organism: Trypanosoma brucei
Effect on: parasite growth

| SMILES | test | test system | setting | quantity | value |
| --- | --- | --- | --- | --- | --- |
| CCCN1CCC(c2ccc(Nc3nc(Nc4cc(F)ccc4C(N)=O)c4cc[nH]c4n3)c(OC)c2)CC1 | – | – | – | EC50 | 1580 nM |
| N=C(N)c1ccc(OCCCCCOc2ccc(C(=N)N)cc2)cc1 | – | – | – | EC50 | 1.24 nM |
| COC(=O)C1CCN(C(=O)c2ccc(SCc3cnc4nc(N)nc(N)c4n3)nc2)CC1 | resazurin | – | 10 µM, 72 h | inhibition | 16% |
| ClCCOC1c2ccccc2CCc2ccccc21 | – | – | – | EC50 | 27900 nM |
| Nc1nccc(C#Cc2cncnc2Nc2ccc(OCc3cccc(F)c3)c(Cl)c2)n1 | – | – | – | EC50 | 3160 nM |
| Nc1nc(N)c2nc(CNc3ccc(C(=O)N4CCC(C(=O)O)CC4)cc3)cnc2n1 | resazurin | – | 10 µM, 72 h | inhibition | 8% |
| OC(c1ccccc1)c1ccccc1 | – | – | – | EC50 | > 100000 nM |
| Cc1ccc2nc(-c3ccc(F)c(F)c3)c(CN3CCN(C4CCCCC4)CC3)n2c1 | – | – | 48 h | EC50 | > 20000 nM |
| O=[N+]([O-])c1c(CS(=O)(=O)c2ccccc2)nc2c(-c3cccc(C(F)(F)F)c3)cc(Cl)cn12 | resazurin | – | trypomastigote | IC50 | 40 to 160 nM |
| ClCCOC(c1ccccc1)c1ccccc1 | – | – | – | EC50 | 32100 nM |
| CCCOC(=O)C1CCN(C(=O)c2ccc(N(C)Cc3cnc4nc(N)nc(N)c4n3)cc2)CC1 | resazurin | – | 10 µM, 72 h | inhibition | 51% |
| Cc1c2ccc(N(C)c3ccnc(Nc4cccc(S(N)(=O)=O)c4)n3)cc2nn1C | – | – | – | EC50 | 5010 nM |
| O=C(Nc1ccc2c(c1)B(O)OC2)Nc1ccc(F)c(C(F)(F)F)c1 | – | RHODESIENSE STIB900 | – | IC50 | 520 nM |
| CN(Cc1cnc2nc(N)nc(N)c2n1)c1ccc(C(=O)N2CCCCC2)cc1 | resazurin | – | 10 µM, 72 h | inhibition | 48% |
| Cc1ccc(C(=O)Nc2ccc(S(=O)(=O)O)c3cc(S(=O)(=O)O)cc(S(=O)(=O)O)c23)cc1NC(=O)c1cccc(NC(=O)Nc2cccc(C(=O)Nc3cc(C(=O)Nc4ccc(S(=O)(=O)O)c5cc(S(=O)(=O)O)cc(S(=O)(=O)O)c45)ccc3C)c2)c1 | resazurin | RHODESIENSE | – | IC50 | 50 nM |
| COc1ccc(-c2oc3ncnc(N)c3c2-c2ccc(NC(=O)Nc3cc(C(F)(F)F)ccc3F)cc2)cc1 | – | – | – | EC50 | 1580 nM |

| SMILES | test | test system | setting | quantity | value |
| --- | --- | --- | --- | --- | --- |
| NNC(=O)CN1C(=O)CNC2(C1=O)C1CC3CC(C1)CC2C3 (stereo not shown) | – | – | pH 7.4, blood stage | IC50 | 118000 nM |
| COC(=O)C1CCN(C(=O)Cc2ccc(NCc3cnc4nc(N)nc(N)c4n3)cc2)CC1 | resazurin | – | 10 µM, 72 h | inhibition | 23% |
| COc1ccc(C(=O)Nc2ccc(NC(=N)N)c(OCc3cc(OC)ccc3OC)c2)cc1 | – | – | – | IC50 | 800 nM |
| CC1CS(=O)(=O)CCN1/N=C/c1ccc([N+](=O)[O-])o1 (stereo not shown) | – | – | – | IC50 | 3500 nM |
| Nc1nc(N)c2nc(C(=O)NCc3ccccc3)cnc2n1 | resazurin | – | 10 µM, 72 h | inhibition | 19% |
| CONC(=O)CN1C(=O)CNC2(C1=O)C1CC3CC(C1)CC2C3 (stereo not shown) | – | – | pH 7.4, blood stage | IC50 | 542000 nM |
| Cc1ccc2nc(-c3ccc(F)c(F)c3)c(CN3CCC(Cc4ccccc4)CC3)n2c1 | – | – | 48 h | EC90 | 18100 nM |
| CS(=O)(=O)CCNCc1cc(-c2cc3c(Nc4ccc(OCc5cccc(F)c5)c(Cl)c4)ncnc3s2)cs1 | – | – | – | EC50 | 794 nM |
| CCOC(=O)C1CCCN1C(=O)c1ccc(NCc2cnc3nc(N)nc(N)c3n2)cc1 (stereo not shown) | resazurin | – | 10 µM, 72 h | inhibition | 30% |
| Fc1ccc(-c2ncn(C3CCNCC3)c2-c2ccnc(Oc3ccc(Oc4ccccc4)cc3)n2)cc1 | – | – | – | EC50 | 794 nM |
| Cc1ccc(C(=O)Nc2ccc(S(=O)(=O)O)c3cc(S(=O)(=O)O)cc(S(=O)(=O)O)c23)cc1NC(=O)c1cccc(NC(=O)Nc2cccc(C(=O)Nc3cc(C(=O)Nc4ccc(S(=O)(=O)O)c5cc(S(=O)(=O)O)cc(S(=O)(=O)O)c45)ccc3C)c2)c1 | resazurin | RHODESIENSE STIB900 | – | IC50 | 35 nM |
| [O-][S+]1CCN(Cc2ccc(-c3ccc4ncnc(Nc5ccc(OCc6ccccc6)c(Cl)c5)c4c3)o2)CC1 | – | – | – | EC50 | 631 nM |
| COc1ccc(CNC(=O)c2ccc(CNCc3cnc4nc(N)nc(N)c4n3)cc2)cc1OC | resazurin | – | 10 µM, 72 h | inhibition | 36% |
| Cc1ccc2nc(-c3ccc(Cl)cc3)cn2c1 | – | – | 48 h | EC50 | 10400 nM |
| Cc1nn(C)c2cc(N(C)c3ccnc(Nc4cccc(S(N)(=O)=O)c4)n3)ccc12 | – | – | – | EC50 | 316 nM |
